# pEC50: −log10 of the molar value. Calls of active or inactive are those of the source. No cut-off for these calls is given here.
# How the values were obtained:
# [1] = species on record: Mus musculus; experiment: Selectivity ratio of EC50 for GAL4-fused mouse RARalpha LBD expressed in COS-7 cells to EC50 for GAL4-fused mouse RARbeta-LBD expressed in COS-7 cells; assay type: cell-based
# [2] = target: T1, Retinoic acid receptor gamma (Mus musculus, UniProt P18911); experiment: Transactivation of GAL4-fused mouse RARgamma-LBD expressed in COS-7 cells after 24 hrs by bright-Glo reagent based assay; assay type: cell-based
# T1 sequence (P18911 whole entry): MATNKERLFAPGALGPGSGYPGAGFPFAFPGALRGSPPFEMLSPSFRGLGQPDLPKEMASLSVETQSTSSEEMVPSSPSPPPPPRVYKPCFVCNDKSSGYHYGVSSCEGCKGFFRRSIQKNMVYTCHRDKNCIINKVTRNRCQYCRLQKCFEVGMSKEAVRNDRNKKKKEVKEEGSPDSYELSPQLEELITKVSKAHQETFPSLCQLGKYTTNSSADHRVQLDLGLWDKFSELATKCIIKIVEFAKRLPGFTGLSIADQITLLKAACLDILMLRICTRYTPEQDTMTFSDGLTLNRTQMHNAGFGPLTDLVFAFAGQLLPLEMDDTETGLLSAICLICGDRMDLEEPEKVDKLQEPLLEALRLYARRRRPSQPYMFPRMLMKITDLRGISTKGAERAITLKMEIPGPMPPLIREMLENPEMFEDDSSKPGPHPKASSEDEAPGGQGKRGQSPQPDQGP
# How it was run: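 Transactivation assays with mouse RAR α, β and γ ligand binding domains; values usually from three separate experiments, with error about 20% of the mean.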
# [3] = Fraction absorbed in Sprague-Dawley rat at 1 to 10 mg/kg, po by LC-MS/MS analysis; assay type: ADME, organism-based; conditions: in vivo, read-out: Fabs
# How it was run: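 Rats: oral doses of 1, 3 and 10 mg/kg in 8% ethanol/92% PEG-400; iv reference 0.5 mg/kg in 4% DMSO, 38% PEG-400, 58% (0.9%) NaCl. Fraction absorbed is the mean over the three oral doses relative to the iv dose.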
# [4] = test system: Salmonella typhimurium; experiment: Toxicity in Salmonella typhimurium TA98 at 100 uM; assay type: organism-based; conditions: salmonella enterica subsp. enterica serovar typhimurium
# How it was run: (§1)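 Bacterial cytotoxicity testing up to 100 μM.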
# [5] = Genotoxicity in Salmonella typhimurium TA98 at 100 uM by Ames test; assay type: toxicity; conditions: salmonella enterica subsp. enterica serovar typhimurium
# How it was run: (§2)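 Ames test in three bacterial strains.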
# [6] = test system: CHO-K1; experiment: Genotoxicity in CHOK1 cells in absence of S9 fraction by micronucleus test; assay type: toxicity, cell-based, Cricetulus griseus; conditions: chinese hamster
# How it was run: (§3)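 In vitro micronucleus test in CHO-K1 cells, run both with and without S9.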
# [7] = target: Voltage-gated inwardly rectifying potassium channel KCNH2 (Homo sapiens, UniProt Q12809); experiment: Displacement of [3H]astemizole from human ERG at 10 uM
# Voltage-gated inwardly rectifying potassium channel KCNH2, sequence (Q12809 whole entry): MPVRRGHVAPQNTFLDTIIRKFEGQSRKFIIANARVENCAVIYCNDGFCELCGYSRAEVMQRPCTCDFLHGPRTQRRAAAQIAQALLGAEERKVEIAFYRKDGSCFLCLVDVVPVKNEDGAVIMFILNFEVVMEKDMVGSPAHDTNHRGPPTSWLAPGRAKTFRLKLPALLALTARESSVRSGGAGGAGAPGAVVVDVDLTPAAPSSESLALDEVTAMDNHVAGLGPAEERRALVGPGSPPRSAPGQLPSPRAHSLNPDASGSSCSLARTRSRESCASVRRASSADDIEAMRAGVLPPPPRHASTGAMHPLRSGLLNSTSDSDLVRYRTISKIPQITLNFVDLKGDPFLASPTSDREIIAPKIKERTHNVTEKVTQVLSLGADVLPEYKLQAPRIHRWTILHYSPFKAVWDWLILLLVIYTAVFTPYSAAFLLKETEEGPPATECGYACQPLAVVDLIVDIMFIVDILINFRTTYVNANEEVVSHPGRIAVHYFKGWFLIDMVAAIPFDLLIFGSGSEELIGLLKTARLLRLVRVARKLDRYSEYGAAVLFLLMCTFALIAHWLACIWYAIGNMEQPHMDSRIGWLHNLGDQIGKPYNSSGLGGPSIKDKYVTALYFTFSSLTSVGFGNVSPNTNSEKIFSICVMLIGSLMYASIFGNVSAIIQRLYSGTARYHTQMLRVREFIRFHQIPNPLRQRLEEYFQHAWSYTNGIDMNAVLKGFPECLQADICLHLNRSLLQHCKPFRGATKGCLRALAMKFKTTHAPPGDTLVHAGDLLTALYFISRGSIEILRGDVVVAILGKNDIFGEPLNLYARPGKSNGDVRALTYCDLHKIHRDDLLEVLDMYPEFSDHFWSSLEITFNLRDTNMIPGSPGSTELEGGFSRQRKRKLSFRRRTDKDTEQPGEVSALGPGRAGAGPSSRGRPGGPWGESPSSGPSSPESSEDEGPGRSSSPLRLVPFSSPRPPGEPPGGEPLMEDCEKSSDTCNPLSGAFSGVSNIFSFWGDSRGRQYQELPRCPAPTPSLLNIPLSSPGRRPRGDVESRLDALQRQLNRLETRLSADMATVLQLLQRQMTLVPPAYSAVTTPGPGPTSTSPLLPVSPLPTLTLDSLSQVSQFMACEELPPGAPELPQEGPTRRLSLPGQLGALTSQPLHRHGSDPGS
# How it was run: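 HERG channel binding assay at 10 μM.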
# [8] = Drug uptake in Sprague-Dawley rat brain at 1 to 10 mg/kg, po measured after 8 hrs by LC-MS/MS analysis; assay type: ADME, organism-based; conditions: in vivo
# How it was run: (§4)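 Oral dosing to rats; brain tissue and plasma levels compared 8 h after dosing.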
# [9] = test system: HepG2; experiment: Cytotoxicity against human HepG2 cells at 50 uM; assay type: cell-based; conditions: hepg2, 50 µM
# How it was run: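 HepG2 cell toxicity assay; highest concentration tested 50 μM.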
# [10] = test system: CHO-K1; experiment: Genotoxicity in CHOK1 cells in presence of S9 fraction by micronucleus test; assay type: toxicity, cell-based, Cricetulus griseus; conditions: chinese hamster; how it was run: as §3
# [11] = Drug uptake in Sprague-Dawley rat plasma at 1 to 10 mg/kg, po measured after 8 hrs by LC-MS/MS analysis; assay type: ADME, organism-based; conditions: in vivo; how it was run: as §4
# [12] = test system: Salmonella typhimurium; experiment: Toxicity in Salmonella typhimurium TA1535 at 100 uM; assay type: organism-based; conditions: salmonella enterica subsp. enterica serovar typhimurium; how it was run: as §1
# [13] = test system: CHO-MG; experiment: Agonist activity at RARbeta in CHO-MG cells assessed as increase in neurite length after 24 hrs by immunostaining based assay; assay type: cell-based; conditions: Cricetulus griseus
# How it was run: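 Cerebellar neurons cultured on a CHO-MAG cell monolayer; 24 hr exposure to vehicle or agonist at 1×10^-8 – 1×10^-6 M. Neurite outgrowth read by immunostaining and neurite length quantification; means of 3 independent experiments; Student's t-test, vehicle versus highest dose.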
# [14] = Genotoxicity in Salmonella typhimurium TA100 at 100 uM by Ames test; assay type: toxicity; conditions: salmonella enterica subsp. enterica serovar typhimurium; how it was run: as §2
# [15] = test system: Salmonella typhimurium; experiment: Toxicity in Salmonella typhimurium TA100 at 100 uM; assay type: organism-based; conditions: salmonella enterica subsp. enterica serovar typhimurium; how it was run: as §1
# [16] = test system: Rattus norvegicus; experiment: Neuroprotective activity in avulsed rat model assessed as reduction in latency for time taken to sense and remove the tape from the paw of the lesioned forelimbs at 3 mg/kg, po administered every other day for 4 weeks; assay type: functional, organism-based
# How it was run: (§5)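 Rats with avulsion injury given 3 mg/kg orally three times a week, every other day; sensory and locomotor function assessed. Mean of n = 8; two-way repeated-measures ANOVA with Tukey's post-hoc test.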
# [17] = Genotoxicity in Salmonella typhimurium TA1535 at 100 uM by Ames test; assay type: toxicity; conditions: salmonella enterica subsp. enterica serovar typhimurium; how it was run: as §2
# [18] = test system: Rattus norvegicus; experiment: Neuroprotective activity in avulsed rat model assessed as reduction in number of foot slips in a horizontal ladder by injured forelimb at 3 mg/kg, po administered every other day for 4 weeks; assay type: functional, organism-based; how it was run: as §5
pEC50 [2],SMILES,Ratio EC50 [1],further results
–,CCCCOCCOc1nc(-c2ccc(C(=O)O)c(F)c2)sc1C,5.8,–
–,Cc1cc(C(=O)O)ccc1-c1noc(-c2cc3c(C)ccc(C)c3o2)n1,13,–
8.27,CCOc1c(Cl)cc(-c2noc(-c3ccc(C(=O)O)cc3)n2)cc1Cl,–,–
–,Cc1ccc(C)c2oc(-c3nc(-c4ccc(C(=O)O)c(F)c4)no3)cc12,7.3,–
–,Cc1ccc(C)c2oc(-c3nc(-c4ccc(C(=O)O)cc4)no3)cc12,13,Fa [3]: 80%; Activity [4]: Non-Toxic; Activity [5]: Non-Toxic; Activity [6]: Non-Toxic; inhibition (INH) [7]: Not Active; Drug uptake [8]: Active; Activity [9]: Non-Toxic; Activity [10]: Non-Toxic; Drug uptake [11]: Active; Activity [12]: Non-Toxic; Activity [13]: Dose-dependent effect; Activity [14]: Non-Toxic; Activity [15]: Non-Toxic; Activity [16]: Active; Activity [17]: Non-Toxic; Activity [18]: Active
–,CC1(C)CCC(C)(C)c2cc(-c3nc(-c4ccc(C(=O)O)cc4)no3)ccc21,17,–
7.35,CCOc1c(Cl)cc(-c2cnc(-c3ccc(C(=O)O)cc3)o2)cc1Cl,–,–
6.80,CCOc1c(Cl)cc(-c2csc(-c3ccc(C(=O)O)cc3)n2)cc1Cl,–,–
6.82,CCOc1c(Cl)cc(-c2nnc(-c3ccc(C(=O)O)cc3)o2)cc1Cl,–,–
–,Cc1ccc(C)c2sc(-c3nc(-c4ccc(C(=O)O)cc4)no3)cc12,9,–
–,Cc1ccc(C)c2oc(-c3nc(-c4ccc(C(=O)O)cc4)no3)nc12,10,–
–,CC(C)(C)c1cc(-c2nc(-c3ccc(C(=O)O)cc3)no2)cc(C(C)(C)C)c1,2.8,–
–,O=C(O)c1ccc(-c2noc(-c3cc4c(C(F)(F)F)ccc(F)c4o3)n2)cc1,7.6,–
–,Cc1cc(-c2noc(-c3cc4c(C)ccc(C)c4o3)n2)ccc1C(=O)O,6.4,–
–,Cc1ccc(C)c2oc(-c3nc(-c4ccc(C(=O)O)cc4F)no3)cc12,5.5,–
4.52,CCOc1c(Cl)cc(C(=O)Nc2ccc(C(=O)O)cc2)cc1Cl,–,–

# Reference: ChEMBL document CHEMBL4400551, “Discovery and lead optimisation of a potent, selective and orally bioavailable RARβ agonist for the potential treatment of nerve injury” (Bioorg Med Chem Lett, 2019)
